Laboratory results published in ChEMBL document CHEMBL2062523, “Synthesis and evaluation of the quorum sensing inhibitory effect of substituted triazolyldihydrofuranones” (Bioorg Med Chem, 2012).
In brackets after ≈: the same amount, converted by molar mass. Activity calls are given as the source filed them. No cut-off for these calls is given here.

Columns and labels:
[1] = test system: Pseudomonas aeruginosa; assay: Agonist activity at Pseudomonas aeruginosa QSIS2 LasR-mediated quorum sensing co-expressing SacB1 assessed as luminescence at 0.25 mM after 24 hrs by reporter gene assay; type: functional
[2] = test system: Pseudomonas aeruginosa; assay: Antagonist activity at Pseudomonas aeruginosa QSIS2 LasR-mediated quorum sensing co-expressing SacB1 assessed as inhibition of 3-oxo-C12-HSL-induced luminescence at 0.5 mM after 24 hrs by reporter gene assay; type: functional
[3] = test system: Pseudomonas aeruginosa; assay: Agonist activity at Pseudomonas aeruginosa QSIS2 LasR-mediated quorum sensing co-expressing SacB1 assessed as luminescence at 0.1 mM after 24 hrs by reporter gene assay; type: functional
[4] = test system: Pseudomonas aeruginosa; assay: Agonist activity at Pseudomonas aeruginosa QSIS2 LasR-mediated quorum sensing coexpressing SacB1 assessed as […] by reporter gene assay; type: functional
[5] = test system: Burkholderia cenocepacia; assay: Antibacterial activity against Burkholderia cenocepacia LMG16656 after 20 hrs by broth microdilution assay; type: functional; details: LMG16656, 20 h
How it was run: (§1)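 EUCAST broth microdilution in triplicate, inoculum about 5 × 10^5 CFU/ml. Incubated 20 h at 37 °C, then OD590 read. Compounds from 100 mM DMSO stocks, diluted in water.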

[6] = test system: Burkholderia cenocepacia; assay: Antimicrobial activity against Burkholderia cenocepacia LMG16656 assessed as reduction of cell viability at 1 mM incubated for 24 hrs post-biofilm growth by CTB staining; type: functional, organism-based
How it was run: (§2)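 Biofilms were grown 24 h at 37 °C in 2× MH (inoculum OD590 0.1) without compound. Wells were rinsed with saline, fresh medium with compound was added, and plates were held a further 24 h at 37 °C. Metabolically active cells were measured by CTB resazurin fluorescence after 60 min (ex 535/em 590) as % of control biofilm; n ≥ 24.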

[7] = test system: Pseudomonas aeruginosa; assay: Agonist activity at Pseudomonas aeruginosa QSIS2 LasR-mediated quorum sensing co-expressing SacB1 assessed as luminescence at 0.5 mM after 24 hrs by reporter gene assay; type: functional
[8] = test system: Pseudomonas aeruginosa; assay: Antagonist activity at Pseudomonas aeruginosa QSIS2 LasR-mediated quorum sensing co-expressing SacB1 assessed as inhibition of 3-oxo-C12-HSL-induced luminescence at 0.1 mM after 24 hrs by reporter gene assay; type: functional
[9] = molecular target: T1, Transcriptional activator protein LuxR (Aliivibrio fischeri) (UniProt P12746); assay: Agonist activity at Vibrio fischeri LuxR-mediated quorum sensing expressed in Escherichia coli JB523 assessed as GFP expression at 1 mM after 24 hrs by reporter gene assay; type: functional
T1 sequence (whole entry): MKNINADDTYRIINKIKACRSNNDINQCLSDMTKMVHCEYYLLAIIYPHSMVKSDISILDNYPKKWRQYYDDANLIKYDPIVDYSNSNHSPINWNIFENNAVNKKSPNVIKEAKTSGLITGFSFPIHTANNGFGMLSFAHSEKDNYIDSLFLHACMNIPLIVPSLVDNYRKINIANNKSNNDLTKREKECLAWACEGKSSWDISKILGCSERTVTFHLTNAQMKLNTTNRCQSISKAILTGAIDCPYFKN
How it was run: (§3)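 E. coli JB523 (pJBA130, luxR-PluxI–GFP) overnight culture diluted to OD590 0.1 in LB with 0.4% NaCl, tetracycline 100 µg/ml final. Compounds 100–1000 µM added without signal; C6-HSL (5 µM) as positive control, water as negative. 24 h at 30 °C; GFP fluorescence ex 485/em 510 nm. Twelve wells per compound, ≥3 repeats.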

[10] = test system: Pseudomonas aeruginosa; assay: Antimicrobial activity against Pseudomonas aeruginosa PAO1 assessed as reduction of cell viability at 1 mM incubated for 24 hrs post-biofilm growth by CTB staining; type: functional; how it was run: as §2
[11] = test system: Pseudomonas aeruginosa; assay: Antimicrobial activity against Pseudomonas aeruginosa PAO1 assessed as reduction of cell viability at 1 mM after 24 hrs by CTB staining; type: functional, organism-based
How it was run: (§4)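 Overnight MH cultures were centrifuged, resuspended in 2× MH and set to OD590 0.1. Cells adhered 4 h at 37 °C, wells were washed with saline, then compound in 2× MH was added for 20 h at 37 °C. Viable cells were read by resazurin (CTB) fluorescence after 60 min (ex 535/em 590) as % of untreated biofilm; 12 wells, ≥2 repeats.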

[12] = test system: Pseudomonas aeruginosa; assay: Agonist activity at Pseudomonas aeruginosa QSIS2 LasR-mediated quorum sensing co-expressing SacB1 assessed as luminescence after 24 hrs by reporter gene assay; type: functional
[13] = molecular target: T1, Transcriptional activator protein LuxR (Aliivibrio fischeri); assay: Agonist activity at Vibrio fischeri LuxR-mediated quorum sensing expressed in Escherichia coli JB523 assessed as GFP expression at 0.1 mM after 24 hrs by reporter gene assay; type: functional; how it was run: as §3
[14] = test system: Pseudomonas aeruginosa; assay: Antibacterial activity against Pseudomonas aeruginosa PAO1 after 20 hrs by broth microdilution assay; type: functional; details: PAO1, 20 h; how it was run: as §1
[15] = molecular target: T1, Transcriptional activator protein LuxR (Aliivibrio fischeri); assay: Agonist activity at Vibrio fischeri LuxR-mediated quorum sensing expressed in Escherichia coli JB523 assessed as GFP expression at 0.5 mM after 24 hrs by reporter gene assay; type: functional; how it was run: as §3
[16] = test system: Escherichia coli; assay: Antibacterial activity against Escherichia coli JB523 after 20 hrs by broth microdilution assay; type: functional; details: JB523, 20 h; how it was run: as §1
[17] = test system: Pseudomonas aeruginosa; assay: Antagonist activity at Pseudomonas aeruginosa QSIS2 LasR-mediated quorum sensing co-expressing SacB1 assessed as inhibition of 3-oxo-C12-HSL-induced luminescence at 0.25 mM […] by reporter gene assay; type: functional
[18] = test system: Burkholderia cenocepacia; assay: Antimicrobial activity against Burkholderia cenocepacia LMG16656 assessed as reduction of biofilm biomass at 1 mM incubated for 24 hrs post-biofilm growth by crystal violet staining; type: functional, organism-based
How it was run: (§5)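 Mature-biofilm treatment: biofilms grown 24 h at 37 °C without compound, rinsed with saline, then fresh medium containing compound added for a further 24 h at 37 °C. Biomass measured by crystal violet (methanol fixation, acetic acid elution, A590). Reported as % of control biofilm; twelve wells, ≥2 repeats.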

[19] = molecular target: T1, Transcriptional activator protein LuxR (Aliivibrio fischeri); assay: (§6) Antagonist activity at Vibrio fischeri LuxR-mediated quorum sensing expressed in Escherichia coli JB523 assessed as inhibition of C6-HSL-induced GFP expression after 24 hrs by reporter gene assay; type: functional
How it was run: (§7)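 JB523 GFP biosensor in LB/0.4% NaCl at OD590 0.1 with tetracycline 100 µg/ml final; compounds co-added with C6-HSL (5 µM). Plates kept 24 h at 30 °C, then GFP read at 485/510 nm. Each compound tested in twelve wells, assay repeated at least three times.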

[20] = test system: Pseudomonas aeruginosa; assay: Antagonist activity at Pseudomonas aeruginosa QSIS2 LasR-mediated quorum sensing co-expressing SacB1 assessed as inhibition of 3-oxo-C12-HSL-induced luminescence at 1 mM […] by reporter gene assay; type: functional
[21] = Cytotoxicity against human MRC5 cells after 3 days by resazurin reduction assay; type: cell-based
How it was run: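 MRC-5 SV2 human lung fibroblasts in Earle's MEM with 5% FCSi, about 10^4 cells per well, exposed for 3 days at 37 °C and 5% CO2. Viability read by resazurin fluorescence (ex 550/em 590 nm) as % reduction versus untreated wells; CC50 derived.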

[22] = test system: Burkholderia cenocepacia; assay: Antimicrobial activity against Burkholderia cenocepacia LMG16656 assessed as reduction of cell viability at 1 mM after 24 hrs by CTB staining; type: functional, organism-based; how it was run: as §4
[23] = molecular target: T1, Transcriptional activator protein LuxR (Aliivibrio fischeri); assay: Antagonist activity at Vibrio fischeri LuxR-mediated quorum sensing expressed in Escherichia coli JB523 assessed as inhibition of C6-HSL-induced GFP expression at 1 mM after 24 hrs by reporter gene assay; type: functional; how it was run: as §7
[24] = molecular target: T1, Transcriptional activator protein LuxR (Aliivibrio fischeri); assay: Antagonist activity at Vibrio fischeri LuxR-mediated quorum sensing expressed in Escherichia coli JB523 assessed as inhibition of C6-HSL-induced GFP expression at 0.1 mM after 24 hrs by reporter gene assay; type: functional; how it was run: as §7
[25] = test system: Pseudomonas aeruginosa; assay: Antibacterial activity against Pseudomonas aeruginosa QSIS2 after 20 hrs by broth microdilution assay; type: functional; details: QSIS2, 20 h; how it was run: as §1
[26] = test system: Burkholderia cenocepacia; assay: Antimicrobial activity against Burkholderia cenocepacia LMG16656 assessed as inhibition of biofilm formation at 1 mM after 24 hrs by crystal violet staining; type: functional; details: LMG16656, 24 h
How it was run: (§8)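 Overnight MH cultures resuspended in 2× MH at OD590 0.1 and mixed 1:1 with compound or water. Adhesion 4 h at 37 °C without agitation, then washed with saline. Refilled with 2× MH plus compound and incubated 20 h at 37 °C. Methanol-fixed, crystal violet stained, eluted with 33% acetic acid, A590 read. Expressed as % of untreated biofilm; n ≥ 24.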

[27] = test system: Pseudomonas aeruginosa; assay: Antimicrobial activity against Pseudomonas aeruginosa PAO1 assessed as reduction of biofilm biomass at 1 mM incubated for 24 hrs post-biofilm growth by crystal violet staining; type: functional; how it was run: as §5
[28] = molecular target: T1, Transcriptional activator protein LuxR (Aliivibrio fischeri); assay: Agonist activity at Vibrio fischeri LuxR-mediated quorum sensing expressed in Escherichia coli JB523 assessed as GFP expression at 0.25 mM after 24 hrs by reporter gene assay; type: functional; how it was run: as §3
[29] = molecular target: T1, Transcriptional activator protein LuxR (Aliivibrio fischeri); assay: Antagonist activity at Vibrio fischeri LuxR expressed in Escherichia coli JB523 assessed as inhibition of C6-HSL-induced GFP expression at 0.5 mM after 24 hrs by reporter gene assay; type: functional; how it was run: as §7
[30] = test system: Pseudomonas aeruginosa; assay: Antimicrobial activity against Pseudomonas aeruginosa PAO1 assessed as inhibition of biofilm formation at 1 mM after 24 hrs by crystal violet staining; type: functional; details: for inhibition at 1000 µM: PAO1, 24 h; how it was run: as §8
[31] = molecular target: T2, Transcriptional activator protein LuxR (Aliivibrio fischeri, UniProt P12746); assay: as §6; type: functional; how it was run: as §7
T2 sequence (P12746 whole entry): T1 sequence (whole entry)

SMILES	Activity [1]	inhibition [2]	Activity [3]	Activity [4]	MIC [5]	Activity [6]	Activity [7]	inhibition [8]	Activity [9]	Activity [10]	Activity [11]	Activity [12]	Activity [13]	MIC [14]	Activity [15]	MIC [16]	inhibition [17]	Activity [18]	inhibition [19]	inhibition [20]	also measured
CCCCCCCCCCCCc1cn(C2CCOC2=O)nn1 (stereo unspecified)	32%	30.9%	28.7%	45.5%	2500 µM (≈ 804 µg/mL)	Active	43.8%	10.6%	inactive	Active	Active	Dose-dependent effect	inactive	2500 µM (≈ 804 µg/mL)	inactive	2.5 mM (≈ 804 µg/mL)	12.8%	Active	Dose-dependent effect	36.5%	CC50 at 72 h [21]: 670 µM; Activity [22]: Active; inhibition [23]: 34.4%; inhibition [24]: inactive; MIC [25]: 2500 µM (≈ 804 µg/mL); inhibition at 1000 µM [26]: 70%; Activity [27]: Active; Activity [28]: inactive; inhibition [29]: 23.7%; inhibition at 1000 µM [30]: 46%
O=C1OCCC1n1cc(CCc2ccccc2)nn1 (stereo unspecified)	41.5%	35.2%	39.1%	81.4%	5000 µM (≈ 1290 µg/mL)	Active	67.2%	15.8%	inactive	37%	Active	Dose-dependent effect	inactive	2500 µM (≈ 643 µg/mL)	inactive	10 mM (≈ 2570 µg/mL)	25.3%	Active	Dose-dependent effect	43.2%	CC50 at 72 h [21]: > 1000 µM; Activity [22]: Active; inhibition [23]: 29.2%; inhibition [24]: inactive; MIC [25]: 5000 µM (≈ 1290 µg/mL); inhibition at 1000 µM [26]: 40%; Activity [27]: 36%; Activity [28]: inactive; inhibition [29]: 25.7%; inhibition at 1000 µM [30]: 40%
CCCCCCCCc1cn(C2CCOC2=O)nn1 (stereo unspecified)	inactive	inactive	inactive	29%	2500 µM (≈ 663 µg/mL)	Active	19.4%	inactive	10.6%	28%	Active	Dose-dependent effect	inactive	2500 µM (≈ 663 µg/mL)	5.2%	5 mM (≈ 1330 µg/mL)	inactive	Active	Dose-dependent effect	inactive	IC50 [31]: 308 µM; CC50 at 72 h [21]: > 1000 µM; Activity [22]: Active; inhibition [23]: 71.6%; inhibition [24]: 34.1%; MIC [25]: 2500 µM (≈ 663 µg/mL); inhibition at 1000 µM [26]: 68%; Activity [27]: 38%; Activity [28]: inactive; inhibition [29]: 59.8%; inhibition [30]: inactive
